pIC50: −log10 of the molar value. Some results are limits rather than exact numbers.

Consider 30 compounds from ChEMBL document CHEMBL3600316, “Discovery of an 8-methoxytetrahydroisoquinoline derivative as an orally active N-type calcium channel blocker for neuropathic pain without CYP inhibition liability” (Bioorg Med Chem, 2015).

The test system of series [1] is Mus musculus. The series can be described thus: Antinociceptive activity in ddY mouse at 100 mg/kg, po by formalin test. In kind it is functional.
The nature of series [2]: Inhibition of N-type calcium channel in human IMR-32 cells by FLIPR calcium imaging assay. The series is classed as cell-based. An outline of the steps: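 FLIPR calcium imaging in IMR-32 human neuroblastoma cells with nitrendipine present to block endogenous L-type channels; IC50 determined in duplicate in one experiment, advanced compounds tested in several repeat assays.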

The target of series [3] is Cytochrome P450 2D6 (Homo sapiens, UniProt P10635). As to the kind of experiment: Inhibition of CYP2D6 (unknown origin) by fluorescence-based assay.
Cytochrome P450 2D6, sequence (P10635 whole entry): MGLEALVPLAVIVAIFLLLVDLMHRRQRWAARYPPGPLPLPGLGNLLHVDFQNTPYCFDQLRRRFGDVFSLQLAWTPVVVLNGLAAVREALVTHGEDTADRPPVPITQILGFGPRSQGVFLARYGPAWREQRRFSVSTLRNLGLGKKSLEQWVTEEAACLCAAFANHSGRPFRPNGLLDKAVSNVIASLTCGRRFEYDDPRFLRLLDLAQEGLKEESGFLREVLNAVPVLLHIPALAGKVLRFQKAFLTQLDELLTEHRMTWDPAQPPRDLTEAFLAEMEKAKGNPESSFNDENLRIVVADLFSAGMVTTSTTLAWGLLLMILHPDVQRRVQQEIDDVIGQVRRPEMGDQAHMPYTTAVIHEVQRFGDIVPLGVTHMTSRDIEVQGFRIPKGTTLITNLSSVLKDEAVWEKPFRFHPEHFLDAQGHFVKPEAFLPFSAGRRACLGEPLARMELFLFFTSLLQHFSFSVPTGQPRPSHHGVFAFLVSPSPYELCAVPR
The target in series [4] is T1, CYP3A4 (Homo sapiens, UniProt P08684). As to the kind of experiment: Reversible inhibition of CYP3A4 in human liver microsomes assessed as residual enzyme activity using midazolam as substrate by fluorescence-based assay. To be noted: probe midazolam. For orientation: Liver microsomes are a subcellular fraction often used to study metabolism.
T1 sequence (P08684 whole entry): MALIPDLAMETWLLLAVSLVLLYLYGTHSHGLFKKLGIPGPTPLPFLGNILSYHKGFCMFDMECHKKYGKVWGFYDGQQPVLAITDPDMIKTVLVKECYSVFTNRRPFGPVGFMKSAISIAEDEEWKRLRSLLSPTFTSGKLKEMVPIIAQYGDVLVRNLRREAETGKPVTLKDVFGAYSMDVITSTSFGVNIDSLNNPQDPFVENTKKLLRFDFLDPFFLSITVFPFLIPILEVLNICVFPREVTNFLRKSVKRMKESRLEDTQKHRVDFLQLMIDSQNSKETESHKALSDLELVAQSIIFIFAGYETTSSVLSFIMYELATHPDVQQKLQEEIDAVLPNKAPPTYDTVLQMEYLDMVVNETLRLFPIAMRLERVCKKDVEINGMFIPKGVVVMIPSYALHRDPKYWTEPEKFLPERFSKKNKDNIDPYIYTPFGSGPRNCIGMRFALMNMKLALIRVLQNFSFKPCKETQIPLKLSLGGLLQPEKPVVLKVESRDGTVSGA
For series [5], the target named is T1, CYP3A4. The series can be described thus: Time-dependent inhibition of CYP3A4 in human liver microsomes assessed as residual enzyme activity using midazolam as substrate preincubated for 30 mins by fluorescence-based assay. To be noted: probe midazolam.
Series [6] has as its target Cytochrome P450 2C9 (Homo sapiens, UniProt P11712). The series can be described thus: Inhibition of CYP2C9 (unknown origin) by fluorescence-based assay. In kind it is ADME. The method in brief: (§1)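 Fluorescence-based assay with fluorogenic substrate, as for CYP1A2 and 2D6; IC50 determined.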
Series [7] concerns the target Cytochrome P450 2C19 (Homo sapiens, UniProt P33261). As to the kind of experiment: Inhibition of CYP2C19 (unknown origin) by fluorescence-based assay. In kind it is ADME. An outline of the steps: as §1
Series [8] deals with Voltage-gated L-type calcium channel (Homo sapiens, UniProt Q13936+Q13698+Q01668+O60840). The series can be described thus: Inhibition of L-type calcium channel in human IMR-32 cells by FLIPR calcium imaging assay. In kind it is cell-based.
Series [9] in a line: Clearance in human liver microsomes. In kind it is ADME. The following applies: read-out: CLH.
In series [10] the test system is Rattus norvegicus. As to the kind of experiment: Analgesic activity in po dosed Sprague-Dawley rat L5/L6 SNL model assessed as reduction of mechanical allodynia. In kind it is functional. An outline of the steps:
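Male Sprague-Dawley rats, L5/L6 spinal nerve ligation model; drug suspended/diluted in 0.5% methylcellulose, given orally at 0.3–10 mg/kg (dose as free form).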

Cytochrome P450 2C9, sequence (P11712 whole entry): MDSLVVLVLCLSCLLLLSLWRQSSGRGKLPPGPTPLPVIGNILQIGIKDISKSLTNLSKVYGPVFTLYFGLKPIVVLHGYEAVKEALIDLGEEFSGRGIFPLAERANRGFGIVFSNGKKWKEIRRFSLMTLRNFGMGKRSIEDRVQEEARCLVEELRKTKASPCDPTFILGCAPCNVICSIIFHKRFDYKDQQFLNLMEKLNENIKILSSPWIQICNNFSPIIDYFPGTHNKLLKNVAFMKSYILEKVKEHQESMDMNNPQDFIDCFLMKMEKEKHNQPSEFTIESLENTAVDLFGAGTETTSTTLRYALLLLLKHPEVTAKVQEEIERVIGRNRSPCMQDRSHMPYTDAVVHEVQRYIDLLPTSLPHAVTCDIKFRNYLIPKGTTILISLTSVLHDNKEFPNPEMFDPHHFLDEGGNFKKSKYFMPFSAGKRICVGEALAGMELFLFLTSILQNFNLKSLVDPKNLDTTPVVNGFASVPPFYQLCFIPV
Cytochrome P450 2C19, sequence (P33261 whole entry): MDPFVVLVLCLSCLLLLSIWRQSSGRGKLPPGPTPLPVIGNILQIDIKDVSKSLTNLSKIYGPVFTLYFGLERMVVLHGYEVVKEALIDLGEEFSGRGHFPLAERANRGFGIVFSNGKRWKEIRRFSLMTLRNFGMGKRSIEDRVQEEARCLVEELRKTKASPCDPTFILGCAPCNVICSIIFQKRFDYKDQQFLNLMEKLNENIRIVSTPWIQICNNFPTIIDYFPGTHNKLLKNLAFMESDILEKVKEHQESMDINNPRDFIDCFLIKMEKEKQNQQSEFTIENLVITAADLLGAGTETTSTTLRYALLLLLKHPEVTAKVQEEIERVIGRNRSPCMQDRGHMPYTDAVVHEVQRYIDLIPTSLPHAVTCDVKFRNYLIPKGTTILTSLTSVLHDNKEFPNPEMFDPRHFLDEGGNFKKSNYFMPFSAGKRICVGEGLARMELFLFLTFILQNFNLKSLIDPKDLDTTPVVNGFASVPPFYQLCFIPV

The term inhibition in vivo denotes the percentage by which the read-out fell short of the control. The compound `O=C(CNCC1(O)CCCCC1)N1CCc2ccccc2C1C1CCCCC1` (stereo unspecified) came in with an inhibition in vivo at 100 mg/kg in [1] of 62%.

In general, pIC50 refers to the negative decadic logarithm of the IC50, by convention in mol/L. `O=C(CNCC1(O)CCCCC1)N1CCc2ccccc2[C@@H]1c1ccccc1`: the pIC50 in series [2] is 6.00; in [3] it was more than 6.41.

For `CC(C)(O)CNCC(=O)N1CCc2ccccc2C1C1CCCCC1` (stereo unspecified), the pIC50 in [2] is 5.77. Also, in [1], the inhibition in vivo at 100 mg/kg was determined as 7.7%.

As for `CC[C@@H](O)CNCC(=O)N1CCc2ccccc2C1C1CCCCC1` (stereo partly specified), the figures for the pIC50 in series [2] and in series [3] were 5.82 and 6.00, respectively. The compound also returned an inhibition in vivo at 100 mg/kg in series [1] of 19%. For the same compound, in series [4], the activity was 87%. The activity at 30 min in series [5] turned out to be 88%.

Turning to `CC[C@H](O)CNCC(=O)N1CCc2ccccc2C1C1CCCCC1` (stereo partly specified), the pIC50 in [2] was 5.72; in series [3], more than 6.52. The same compound yielded an inhibition in vivo at 100 mg/kg in series [1] of 27%. Moreover, in series [4], the activity is 81%. The activity at 30 min in series [5] was 83%.

In the case of `C[C@@H](O)CNCC(=O)N1CCc2ccccc2C1C1CCCCC1` (stereo partly specified), the pIC50 was 5.70 in series [2] and 5.96 in series [3]. Besides, the inhibition in vivo at 100 mg/kg in [1] was 39%. The activity in series [4] was 92%. Besides, the activity at 30 min in series [5] came out at 95%.

On to `C[C@H](O)CNCC(=O)N1CCc2ccccc2C1C1CCCCC1` (stereo partly specified), for which the values for the pIC50 in series [2] and in series [3] were 5.82 and 5.80, respectively. This compound yielded an inhibition in vivo at 100 mg/kg in series [1] of 0%. Further, the activity in [4] was 96%. Also, the activity at 30 min in series [5] is 91%.

For the compound `CC(C)(C)[C@@H](CO)NCC(=O)N1CCc2ccccc2C1C1CCCCC1` (stereo partly specified), the pIC50 in [2] was 5.85; in series [3] it was 7.17. In series [1], this compound registered an inhibition in vivo at 100 mg/kg of 40%. Besides, the activity in series [4] was determined as 65%. In addition, the activity at 30 min in series [5] came out at 33%.

`CC(C)C[C@@H](CO)NCC(=O)N1CCc2ccccc2C1C1CCCCC1` (stereo partly specified): the pIC50 in series [2] was 5.96; in [3], 7.36. The compound further gave an inhibition in vivo at 100 mg/kg in series [1] of 32%. Moreover, in series [4], the activity was found to be 69%. Besides, the activity at 30 min in series [5] came out at 46%.

Consider `C[C@@H](O)CNCC(=O)N1CCc2ccccc2[C@@H]1C1CCCCC1`, for which the values for the pIC50 in series [2] and in [3] were 5.77 and 5.85, respectively. The compound further yielded an inhibition in vivo at 100 mg/kg in series [1] of 55%. Also, the activity in series [4] was found to be 105%. The activity at 30 min in [5] stood at 87%.

For `C[C@@H](O)CNCC(=O)N1CCc2c(F)cccc2C1C1CCCCC1` (stereo partly specified), the pIC50 in series [2] was 5.92; in series [3], more than 6.41. In [4], the activity stood at 95%. Besides, the activity at 30 min in series [5] was 49%.

Turning to `COc1cccc2c1CCN(C(=O)CNC[C@@H](C)O)C2C1CCCCC1` (stereo partly specified), the pIC50 was 5.70 in [2] and more than 6.11 in series [3]. In series [4], the activity was found to be 107%. Moreover, in [5], the activity at 30 min came to 63%.

Turning to `C[C@@H](O)CNCC(=O)N1CCc2cc(F)ccc2C1C1CCCCC1` (stereo partly specified), the pIC50 in series [2] and in series [3] was 5.80 each time. For the same compound, the activity in [4] is 92%. Moreover, in [5], the activity at 30 min stood at 91%.

On to `Cc1ccc2c(c1)CCN(C(=O)CNC[C@@H](C)O)C2C1CCCCC1` (stereo partly specified), for which the pIC50 in series [2] was 5.62.

Consider `COc1ccc2c(c1)CCN(C(=O)CNC[C@@H](C)O)C2C1CCCCC1` (stereo partly specified), for which the pIC50 was 5.72 in [2] and more than 6.11 in series [3]. Moreover, the activity in series [4] worked out at 93%. For the same compound, the activity at 30 min in series [5] came to 97%.

Regarding `C[C@@H](O)CNCC(=O)N1CCc2cc(C#N)ccc2C1C1CCCCC1` (stereo partly specified), in [2], the pIC50 is 5.51.

For `C[C@@H](O)CNCC(=O)N1CCc2cc(C(N)=O)ccc2C1C1CCCCC1` (stereo partly specified), the pIC50 in series [2] is less than 5.00.

For `C[C@@H](O)CNCC(=O)N1CCc2ccc(F)cc2C1C1CCCCC1` (stereo partly specified), the pIC50 was 5.64 in series [2] and 5.89 in series [3]. Besides, the activity in series [4] turned out to be 109%. The activity at 30 min in series [5] turned out to be 80%.

Turning to `Cc1ccc2c(c1)C(C1CCCCC1)N(C(=O)CNC[C@@H](C)O)CC2` (stereo partly specified), in series [2], the pIC50 is 5.77.

In the case of `CCc1ccc2c(c1)C(C1CCCCC1)N(C(=O)CNC[C@@H](C)O)CC2` (stereo partly specified), the figures for the pIC50 in [2] and in series [3] were 6.05 and 5.89, respectively. Further, the activity in series [4] is 85%. Also, in series [5], the activity at 30 min is 65%.

With `CC(C)c1ccc2c(c1)C(C1CCCCC1)N(C(=O)CNC[C@@H](C)O)CC2` (stereo partly specified), the pIC50 in series [2] is 5.89; in series [3] it was 5.72. For the same compound, the activity in series [4] came to 88%. In addition, in series [5], the activity at 30 min is 43%.

On to `COc1ccc2c(c1)C(C1CCCCC1)N(C(=O)CNC[C@@H](C)O)CC2` (stereo partly specified), for which the pIC50 in series [2] is 5.80; in [3] it was 5.43. Also, in series [4], the activity was found to be 97%. In addition, the activity at 30 min in series [5] was 83%.

As to `C[C@@H](O)CNCC(=O)N1CCc2ccc(C#N)cc2C1C1CCCCC1` (stereo partly specified), the pIC50 in series [2] was 5.59.

Turning to `C[C@@H](O)CNCC(=O)N1CCc2cccc(F)c2C1C1CCCCC1` (stereo partly specified), the pIC50 in series [2] was 5.60.

`COc1cccc2c1C(C1CCCCC1)N(C(=O)CNC[C@@H](C)O)CC2` (stereo partly specified): the pIC50 is 5.85 in series [2] and 4.52 in series [3]. Further, in [4], the activity was 85%. For the same compound, the activity at 30 min in [5] came to 58%.

With `C[C@@H](O)CNCC(=O)N1CCc2ccccc2[C@@H]1c1ccccc1`, the pIC50 was 5.62 in [2] and 5.66 in series [3]. In addition, the activity in [4] was found to be 98%. Besides, in series [5], the activity at 30 min stood at 94%.

Take `C[C@@H](O)CNCC(=O)N1CCc2cccc(F)c2C1c1ccccc1` (stereo partly specified): the pIC50 in [2] is 6.00; in series [3], 5.89. Also, in series [4], the activity is 103%. In addition, the activity at 30 min in [5] was 95%.

On to `Cc1cccc2c1C(c1ccccc1)N(C(=O)CNC[C@@H](C)O)CC2` (stereo partly specified), for which the pIC50 was 5.89 in series [2] and 5.25 in series [3]. In addition, the activity in [4] is 100%. In [5], the activity at 30 min stood at 89%.

By IC50 is commonly meant the midpoint of a concentration-inhibition curve. For orientation: ED50 means the midpoint of the dose-response relation. Turning to `COc1cccc2c1[C@H](c1ccccc1)N(C(=O)CNC[C@@H](C)O)CC2`, the pIC50 in series [2] is 5.85; in series [6], less than 4.30; in [7] it was less than 4.30. Testing at 100 mg/kg in series [1] gave an inhibition in vivo of 77%. In series [4], the activity worked out at 94%. Also, the activity at 30 min in [5] is 90%. For the same compound, in series [8], the IC50 is more than 10000 nM. Further, the CLint scaled in [9] was found to be 45.9 mL/min/kg. In addition, the ED50 in series [10] worked out at 2.8 mg/kg.

For `COc1cccc2c1[C@@H](c1ccccc1)N(C(=O)CNC[C@@H](C)O)CC2`, the pIC50 in [2] is 5.48. Moreover, the activity in series [4] came out at 110%. Moreover, the activity at 30 min in [5] is 91%.
